Experimental data: ChEMBL document CHEMBL1154375, “Novel dehydroepiandrosterone derivatives with antiapoptotic, neuroprotective activity” (J Med Chem, 2009)
Active and inactive are the calls of the source. The calls are words filed in the database; no cut-off is given here.

How the values were obtained:
MCF7 = test: Induction of human MCF7 cells growth containing endogenous ERalpha receptor at 1 uM by MTT assay relative to estradiol; type: functional
Method in brief: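 Breast cancer cells at 8000/well in phenol red-free MEM, 1 μg/mL insulin, 5% charcoal-stripped FBS; after 72 h, 96 h exposure; MTT formazan at 550 nm.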

PC-12 [1] = test: Induction of dopamine release in rat PC12 cells at 10 nM after 10 mins by radioimmunoassay relative to control; type: functional
Method in brief: (§1)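 PC12 cells at 10^6/well on poly(L-lysine) exposed to 10 nM steroid in serum-free medium for 5–30 min or 3–48 h; 1 mL supernatant acidified with 0.1 M HCl; dopamine measured by 125I radioimmunoassay after COMT conversion to 3-methoxytyramine and acylation. Expressed as % of untreated cells; four independent experiments.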

PC-12 [2] = test: Induction of dopamine release in rat PC12 cells at 10 nM after 24 hrs mins by radioimmunoassay; type: functional, cell-based; method in brief: as §1
PC-12 [3] = test: Induction of tyrosine hydroxylase mRNA expression in rat PC12 cells at 10 nM after 6 hrs mins by RT-PCR; type: functional, cell-based
Method in brief: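 PC12 cells incubated 6 h with 10 nM steroid; TH mRNA measured by RT-PCR, 33 cycles, 368 bp product on 2% agarose gel, normalized to GAPDH mRNA.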

[4] = molecular target: T1, Estrogen receptor (Homo sapiens) (UniProt P03372); test: Agonist activity at ERalpha in human MCF7:D5L cells assessed as induction of ERE-dependent luciferase expression at 1 uM relative to estradiol; type: functional, cell-based
T1 sequence (whole entry): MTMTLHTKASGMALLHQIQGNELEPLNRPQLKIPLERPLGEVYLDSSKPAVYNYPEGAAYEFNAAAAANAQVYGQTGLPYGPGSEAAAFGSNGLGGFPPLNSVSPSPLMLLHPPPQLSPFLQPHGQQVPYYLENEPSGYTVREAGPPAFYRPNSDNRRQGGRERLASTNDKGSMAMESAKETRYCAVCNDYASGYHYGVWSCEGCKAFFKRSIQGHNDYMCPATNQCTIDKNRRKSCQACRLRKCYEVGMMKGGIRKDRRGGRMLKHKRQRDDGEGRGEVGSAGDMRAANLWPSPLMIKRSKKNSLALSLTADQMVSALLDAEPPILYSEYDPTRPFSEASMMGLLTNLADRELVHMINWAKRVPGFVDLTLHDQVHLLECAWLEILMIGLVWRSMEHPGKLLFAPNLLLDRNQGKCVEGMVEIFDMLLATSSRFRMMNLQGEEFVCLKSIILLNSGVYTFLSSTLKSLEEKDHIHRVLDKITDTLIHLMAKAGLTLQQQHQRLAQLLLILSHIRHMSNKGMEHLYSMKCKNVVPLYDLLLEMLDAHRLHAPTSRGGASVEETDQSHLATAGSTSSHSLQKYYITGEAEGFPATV

[5] = molecular target: T1, Estrogen receptor (Homo sapiens); test: Antagonist activity at ERalpha in human MCF7:D5L cells assessed as inhibition of ERE-dependent luciferase expression at 1 uM relative to ICI-182780; type: functional, cell-based
[6] = molecular target: Estrogen receptor beta (Homo sapiens) (UniProt Q92731); test: Agonist activity at ERbeta in HEK293 cells assessed as induction of ERE-dependent luciferase expression at 1 uM relative to estradiol; type: functional, cell-based
[7] = molecular target: Estrogen receptor beta (Homo sapiens) (UniProt Q92731); test: Antagonist activity at ERbeta in HEK293 cells assessed as inhibition of ERE-dependent luciferase expression at 1 uM relative to ICI-182780; type: functional, cell-based; design: scale not given: the % may be the effect or the level left
[8] = molecular target: T1, Estrogen receptor (Homo sapiens); test: Agonist activity at estrogen receptor in human Ishikawa cells assessed as induction of ERE-dependent alkaline phosphatase level at 1 uM relative to estradiol; type: functional, cell-based
[9] = molecular target: T1, Estrogen receptor (Homo sapiens); test: Antagonist activity at estrogen receptor in human Ishikawa cells assessed as inhibition of ERE-dependent alkaline phosphatase levels at 1 uM relative to ICI-182780; type: functional, cell-based; design: scale not given: the % may be the effect or the level left
Ishikawa = test: Induction of human Ishikawa cells growth containing endogenous ERalpha receptor at 1 uM by MTT assay relative to estradiol; type: functional, cell-based
Method in brief: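 Endometrial cells at 8000/well in phenol red-free MEM, 1 μg/mL insulin, 5% charcoal-stripped FBS; compound added 24 h after plating, 96 h exposure; MTT at 550 nm.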

LNCaP = test: Induction of human LNCAP cells growth containing endogenous […] receptor at 1 uM by MTT assay relative to estradiol; type: functional, cell-based
Method in brief: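 Prostate cells at 5000/well on polylysine-coated wells in phenol red-free RPMI with 10% charcoal-stripped FBS; after 72 h, 96 h exposure; MTT at 550 nm.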

PC-12 [10] = test: Cytotoxicity against rat PC12 cells at 0.1 to 10 uM after 24 to 72 hrs by MTT assay; type: cell-based; settings: pc-12, 10 µM
Method in brief: (§2)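 Seeded at 2×10^4 cells/mL in serum-containing medium (PC12: RPMI 1640, 10% horse serum, 5% FBS; HEK293 and HT22: DMEM, 10% FBS) for 24 h, then 0.1, 1 or 10 μM compound for 24, 48 or 72 h. MTT 5 mg/mL, 4 h, 37 °C; DMSO-dissolved formazan read at 570 nm; % of untreated control; three replicates, three experiments.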

HEK293 = test: Cytotoxicity against HEK293 cells at 0.1 to 10 uM after 24 to 72 hrs by MTT assay; type: cell-based; settings: human, hek293, 10 µM; method in brief: as §2
[11] = Cytotoxicity against mouse HT22 cells at 0.1 to 10 uM after 24 to 72 hrs by MTT assay; type: cell-based; settings: ht-22, 10 µM; method in brief: as §2
PC-12 [12] = test: Neuroprotective activity in rat PC12 cells assessed as inhibition of serum deprivation-induced apoptosis after 24 hrs by APO Percentage apoptosis assay; type: functional, cell-based; settings: PC-12, 24 h
PC-12 [13] = test: Neuroprotective activity in rat PC12 cells assessed as inhibition of serum deprivation-induced apoptosis after 24 hrs by FACS flow cytometry; type: functional, cell-based
Method in brief: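 PC12 cells (10^6/well) 24 h in serum-free medium with BSA plus 100 nM steroid; stained with 2 μg/mL annexin V-FITC (10 min, dark, HEPES/CaCl2 buffer pH 7.4) and propidium iodide, analysed by flow cytometry within 20 min, 10000 cells per treatment; at least four experiments in triplicate.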

[14] = Displacement of [3H]DHEA from DHEA-binding site in rat PC12 cell membranes by […] counting; design: species or system Membrane; settings: pc-12
PC-12 [15] = test: Neuroprotective activity against serum deprivation-induced apoptosis in rat PC12 cells assessed as increase in antiapoptotic protein Bcl2 levels at 10 nM after 12 hrs by Western blot; type: functional, cell-based
Method in brief: (§3)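 PC12 cells cultured 12 h in serum-free medium (0.1% BSA, 10 nM haloperidol) with 10 nM steroid; total protein extracts Western blotted for Bcl-2 or Bcl-xL, band intensity by densitometry normalized to actin; % of control; three independent experiments.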

PC-12 [16] = test: Neuroprotective activity against serum deprivation-induced apoptosis in rat PC12 cells assessed as increase in antiapoptotic protein Bcl-XL levels at 10 nM after 12 hrs by Western blot; type: functional, cell-based; method in brief: as §3
PC-12 [17] = test: Neuroprotective activity in rat PC12 cells assessed as inhibition of serum deprivation-induced apoptosis at 100 nM after 24 hrs by APO Percentage apoptosis assay; type: functional, cell-based
Method in brief: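 PC12 cells cultured 24 h in serum-free medium with BSA and 10 nM haloperidol plus 100 nM steroid. Apoptotic cells stained with APOPercentage dye, dye released and read at 550 nm (reference 620 nm); expressed relative to serum-free control; at least four experiments in triplicate.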

Estrogen receptor beta (Homo sapiens), sequence (Q92731 whole entry): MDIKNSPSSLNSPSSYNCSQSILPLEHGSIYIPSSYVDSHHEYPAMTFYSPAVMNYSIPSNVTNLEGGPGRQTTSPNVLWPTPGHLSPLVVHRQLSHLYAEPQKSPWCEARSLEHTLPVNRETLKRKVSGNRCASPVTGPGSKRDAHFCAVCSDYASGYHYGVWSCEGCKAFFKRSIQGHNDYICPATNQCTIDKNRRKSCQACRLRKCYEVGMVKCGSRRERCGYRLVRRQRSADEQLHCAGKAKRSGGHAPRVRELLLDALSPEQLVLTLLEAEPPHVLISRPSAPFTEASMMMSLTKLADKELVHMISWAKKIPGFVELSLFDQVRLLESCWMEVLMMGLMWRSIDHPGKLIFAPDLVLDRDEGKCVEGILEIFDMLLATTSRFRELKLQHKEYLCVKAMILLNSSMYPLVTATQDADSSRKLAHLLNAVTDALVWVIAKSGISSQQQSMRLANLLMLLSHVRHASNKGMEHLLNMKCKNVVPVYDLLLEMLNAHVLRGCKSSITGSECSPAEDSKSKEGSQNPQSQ

For `C[C@]12CC[C@H](O)CC1=CC[C@@H]1[C@@H]2CC[C@@]2(C)[C@H]1CC[C@@]21CO1`, the Activity (MCF7) was 33%, the “fold change (FC)” value (PC-12 [1]) was 2 and the Activity (PC-12 [2]) was “Active”. The Activity (PC-12 [3]) was “Active”, the Activity [4] was 29% and the Activity [5] was “inactive”. For the same compound, the Activity [6] was “inactive”, the Activity [7] was “inactive” and the Activity [8] was 22%. For the same compound, the Activity [9] was “inactive”, the Activity (Ishikawa) was “inactive” and the Activity (LNCaP) was “inactive”. The Activity (PC-12 [10]) was “Non-toxic”, the Activity (HEK293) was “Non-toxic” and the Activity [11] was “Non-toxic”. The IC50 (PC-12 [12]) was 0.19 nM, the Activity (PC-12 [13]) was “Active” and the IC50 [14] was 0.04 nM. The Activity (PC-12 [15]) was “Active” and the Activity (PC-12 [16]) was “Active”.

With `C[C@]1(O)CC[C@@]2(C)C(=CC[C@@H]3[C@@H]2CC[C@]2(C)C(=O)CC[C@@H]32)C1` the inhibition (PC-12 [17]) was “inactive”.

For `COC[C@]1(O)CC[C@@]2(C)C(=CC[C@@H]3[C@@H]2CC[C@]2(C)C(=O)CC[C@@H]32)C1`, the inhibition (PC-12 [17]) was “inactive”.

For `C[C@]12CC[C@H](O)CC1=CC[C@@H]1[C@@H]2CC[C@@]2(C)[C@H]1CC[C@]21O[C@@H]1CO`, the Activity (MCF7) was “inactive”, the “fold change (FC)” value (PC-12 [1]) was 2 and the Activity (PC-12 [2]) was “Active”. The Activity (PC-12 [3]) was “Active”, the Activity [4] was “inactive” and the Activity [5] was “inactive”. For the same compound, the Activity [6] was “inactive”, the Activity [7] was 31% and the Activity [8] was “inactive”. The Activity [9] was 24%, the Activity (Ishikawa) was “inactive” and the Activity (LNCaP) was “inactive”. For the same compound, the Activity (PC-12 [10]) was “Non-toxic”, the Activity (HEK293) was “Non-toxic” and the Activity [11] was “Non-toxic”. For the same compound, the IC50 (PC-12 [12]) was 6.4 nM, the Activity (PC-12 [13]) was “Active” and the IC50 [14] was 18.6 nM. The Activity (PC-12 [15]) was “Active” and the Activity (PC-12 [16]) was “Active”.

For `C[C@]12CC[C@H](O)CC1=CC[C@@H]1[C@@H]2CC[C@@]2(C)[C@H]1CC[C@]21O[C@H]1CO`, the Activity (MCF7) was “inactive”, the Activity [4] was “inactive” and the Activity [5] was “inactive”. For the same compound, the Activity [6] was “inactive”, the Activity [7] was “inactive” and the Activity [8] was “inactive”. The Activity [9] was “inactive”, the Activity (Ishikawa) was “inactive” and the Activity (LNCaP) was “inactive”. For the same compound, the Activity (PC-12 [10]) was “Non-toxic”, the Activity (HEK293) was “Non-toxic” and the Activity [11] was “Non-toxic”. For the same compound, the IC50 (PC-12 [12]) was 99 nM, the Activity (PC-12 [13]) was “Active” and the IC50 [14] was 0.11 nM. The Activity (PC-12 [15]) was “Active” and the Activity (PC-12 [16]) was “Active”.

With `C[C@@]1(O)CC[C@@]2(C)C(=CC[C@@H]3[C@@H]2CC[C@]2(C)C(=O)CC[C@@H]32)C1` the inhibition (PC-12 [17]) was “inactive”.

For `C[C@]12CC[C@@](O)(CN=[N+]=[N-])CC1=CC[C@@H]1[C@@H]2CC[C@]2(C)C(=O)CC[C@@H]12`, the inhibition (PC-12 [17]) was “inactive”.

With `C[C@]12CC[C@@](O)(CC#N)CC1=CC[C@@H]1[C@@H]2CC[C@]2(C)C(=O)CC[C@@H]12` the inhibition (PC-12 [17]) was “inactive”.

For `CO[C@H]1CC[C@H]2[C@@H]3CC=C4C[C@@H](O)CC[C@]4(C)[C@H]3CC[C@]12C`, the inhibition (PC-12 [17]) was “inactive”.

With `CCCC[C@@]1(O)CC[C@@]2(C)C(=CC[C@@H]3[C@@H]2CC[C@]2(C)C(=O)CC[C@@H]32)C1` the inhibition (PC-12 [17]) was “inactive”.

With `C[C@]12CC[C@H](O)CC1=CC[C@@H]1[C@@H]2CC[C@]2(C)C(=O)CC[C@@H]12` [PRASTERONE] the IC50 (PC-12 [12]) was 0.29 nM and the IC50 [14] was 1.65 nM.
